Assay results reported in ChEMBL document CHEMBL3124870, “Discovery and characterization of potent thiazoles versus methicillin- and vancomycin-resistant Staphylococcus aureus” (J Med Chem, 2014).
Converted amounts (≈) assume the structure as drawn.

How the values were obtained:
[1] = test system: Staphylococcus aureus; test: Bactericidal activity against methicillin-resistant Staphylococcus aureus USA300 assessed as time required to complete elimination of bacteria by 3-log10 by time-kill assay; type: functional
Procedure, shortened: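 Viable counts (CFU) followed over a 12-hour window; endpoint is a 3-log10 fall in CFU.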

[2] = test system: Staphylococcus aureus; test: Antibacterial activity against methicillin-resistant Staphylococcus aureus NRS119 assessed as inhibition of visible growth by broth microdilution method; type: functional
[3] = test system: MDCK; test: Efflux ratio of apparent permeability from basolateral to apical side over apical to basolateral side in MDCK cells expressing MDR1 for 2 hrs by LC-MS/MS analysis; type: ADME, cell-based, Canis lupus familiaris; details: dog
Procedure, shortened: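 Madin-Darby canine kidney cells transfected to overexpress MDR1 (P-glycoprotein 1). Apparent permeability (Papp, cm/sec) was measured in both the apical-to-basolateral and basolateral-to-apical directions. The efflux ratio was taken as Papp(B→A)/Papp(A→B).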

[4] = test system: MDCK; test: Apparent permeability from apical to basolateral side in MDCK cells expressing MDR1 for 2 hrs by LC-MS/MS analysis; type: ADME, cell-based, Canis lupus familiaris; details: dog
[5] = test system: Staphylococcus aureus; test: Antibacterial activity against methicillin-resistant Staphylococcus aureus USA1100 assessed as inhibition of visible growth by broth microdilution method; type: functional
[6] = test system: MDCK; test: Apparent permeability from basolateral to apical side in MDCK cells expressing MDR1 for 2 hrs by LC-MS/MS analysis; type: ADME, cell-based, Canis lupus familiaris; details: dog
[7] = test system: Staphylococcus aureus; test: Antibacterial activity against methicillin-resistant Staphylococcus aureus USA100 assessed as inhibition of visible growth by broth microdilution method; type: functional
[8] = Aqueous solubility of compound in phosphate buffer assessed as solubility limit after 2 hrs by turbidity analysis; type: physicochemical
[9] = test system: Staphylococcus aureus; test: Antibacterial activity against methicillin-resistant Staphylococcus aureus USA500 assessed as inhibition of visible growth by broth microdilution method; type: functional
[10] = test system: Staphylococcus aureus; test: Antibacterial activity against methicillin-resistant Staphylococcus aureus ATCC 43300 assessed as inhibition of visible growth by broth microdilution method; type: functional
[11] = test system: Staphylococcus aureus; test: Antibacterial activity against vancomycin-intermediate Staphylococcus aureus HIP07256 assessed as inhibition of visible growth by broth microdilution method; type: functional
[12] = test system: HeLa; test: Cytotoxicity against human HeLa cells assessed as cell viability at 11 ug/ml by MTS assay; type: cell-based
[13] = test system: Staphylococcus aureus; test: Antibacterial activity against methicillin-resistant Staphylococcus aureus USA800 assessed as inhibition of visible growth by broth microdilution method; type: functional
[14] = test system: Caco-2; test: Apparent permeability across basolateral to apical to side in human Caco2 cells at 10 microM for 2 hrs by LC-MS/MS analysis; type: ADME, cell-based; details: caco-2, 2 h
[15] = test system: Staphylococcus aureus; test: Antibacterial activity against methicillin-resistant Staphylococcus aureus NRS107 assessed as inhibition of visible growth by broth microdilution method; type: functional
[16] = test system: Staphylococcus aureus; test: Antibacterial activity against vancomycin-resistant Staphylococcus aureus assessed as inhibition of visible growth by broth microdilution method; type: functional
[17] = test system: Caco-2; test: Efflux ratio of apparent permeability from basolateral to apical side over apical to basolateral side in human Caco2 cells at 10 microM for 2 hrs by LC-MS/MS analysis; type: ADME, cell-based; details: caco-2, 2 h
Procedure, shortened: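 Caco-2 monolayer permeability was run under slightly acidic conditions, with the compound at 10 μM. Transfer was measured in the apical-to-basolateral and basolateral-to-apical directions. The efflux ratio was taken as B→A over A→B permeability.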

[18] = test system: Staphylococcus aureus; test: Antibacterial activity against methicillin-resistant Staphylococcus aureus NRS194 assessed as inhibition of visible growth by broth microdilution method; type: functional
[19] = test system: Staphylococcus aureus; test: Antibacterial activity against methicillin-resistant Staphylococcus aureus USA700 assessed as inhibition of visible growth by broth microdilution method; type: functional
[20] = test system: Liver microsome; test: Half life in human liver microsomes by LC-MS/MS analysis; type: ADME
[21] = test system: Staphylococcus aureus; test: Antibacterial activity against methicillin-resistant Staphylococcus aureus NRS108 assessed as inhibition of visible growth by broth microdilution method; type: functional
[22] = test system: Staphylococcus aureus; test: Antibacterial activity against methicillin-resistant Staphylococcus aureus USA200 assessed as inhibition of visible growth by broth microdilution method; type: functional
[23] = test system: Staphylococcus aureus; test: Antibacterial activity against vancomycin-intermediate Staphylococcus aureus ATCC 700699 assessed as inhibition of visible growth by broth microdilution method; type: functional
[24] = test system: Staphylococcus aureus; test: Antibacterial activity against vancomycin-intermediate Staphylococcus aureus LIM 3 assessed as inhibition of visible growth by broth microdilution method; type: functional
[25] = test system: Staphylococcus aureus; test: Antibacterial activity against methicillin-resistant Staphylococcus aureus USA1000 assessed as inhibition of visible growth by broth microdilution method; type: functional
[26] = test system: Staphylococcus aureus; test: Antibacterial activity against methicillin-resistant Staphylococcus aureus USA400 assessed as inhibition of visible growth by broth microdilution method; type: functional
[27] = test system: Staphylococcus aureus; test: Antibacterial activity against methicillin-resistant Staphylococcus aureus USA300 assessed as inhibition of visible growth by broth microdilution method; type: functional

Row | Structure (SMILES) | Time [1] | MIC [2] | MIC [5] | MIC [7] | MIC [9] | MIC [10] | MIC [11] | Activity [12] | MIC [13] | MIC [15] | MIC [16] | MIC [18] | MIC [19] | MIC [21] | MIC [22] | MIC [23] | MIC [24] | MIC [25] | MIC [26] | MIC [27] | also measured
1 | CCCCc1ccc(-c2nc(C)c(/C(C)=N/NC(=N)N)s2)cc1 | 2 h | 1.4 mg/L (≈ 4.25 µM) | 2.8 mg/L (≈ 8.5 µM) | 5.5 mg/L (≈ 16.7 µM) | 1.4 mg/L (≈ 4.25 µM) | 2.8 mg/L (≈ 8.5 µM) | 1.4 mg/L (≈ 4.25 µM) | Non-toxic | 2.3 mg/L (≈ 6.98 µM) | 1.4 mg/L (≈ 4.25 µM) | 1.4 mg/L (≈ 4.25 µM) | 1.4 mg/L (≈ 4.25 µM) | 1.8 mg/L (≈ 5.46 µM) | 1.4 mg/L (≈ 4.25 µM) | 2.8 mg/L (≈ 8.5 µM) | 1.4 mg/L (≈ 4.25 µM) | 1.4 mg/L (≈ 4.25 µM) | 1.4 mg/L (≈ 4.25 µM) | 1.4 mg/L (≈ 4.25 µM) | 1.4 mg/L (≈ 4.25 µM) | Ratio [3]: 5; Papp [4]: 7 nm/s; Papp [6]: 36 nm/s; solubility kinetic at 2 h [8]: 62.6 µM (≈ 20.6 µg/mL); Papp [14]: 22 nm/s; Ratio [17]: > 2; t1/2 [20]: 28.8 min
2 | C/C(=N\NC(=N)N)c1sc(-c2ccc(-c3ccccc3)cc2)nc1C |  | 0.6 mg/L (≈ 1.72 µM) | 0.6 mg/L (≈ 1.72 µM) | 2 mg/L (≈ 5.72 µM) | 1.6 mg/L (≈ 4.58 µM) | 0.6 mg/L (≈ 1.72 µM) | 0.5 mg/L (≈ 1.43 µM) | Non-toxic | 1.2 mg/L (≈ 3.43 µM) | 1.2 mg/L (≈ 3.43 µM) | 0.6 mg/L (≈ 1.72 µM) | 1.4 mg/L (≈ 4.01 µM) | 0.8 mg/L (≈ 2.29 µM) | 2 mg/L (≈ 5.72 µM) | 0.6 mg/L (≈ 1.72 µM) | 0.6 mg/L (≈ 1.72 µM) | 0.6 mg/L (≈ 1.72 µM) | 0.8 mg/L (≈ 2.29 µM) | 0.8 mg/L (≈ 2.29 µM) | 1 mg/L (≈ 2.86 µM) | 
3 | CCCc1ccc(-c2nc(C)c(/C(C)=N/NC(=N)N)s2)cc1 |  | 1.9 mg/L (≈ 6.02 µM) | 1.6 mg/L (≈ 5.07 µM) | 1.6 mg/L (≈ 5.07 µM) | 1.9 mg/L (≈ 6.02 µM) | 1.2 mg/L (≈ 3.8 µM) | 1.9 mg/L (≈ 6.02 µM) | Non-toxic | 1.9 mg/L (≈ 6.02 µM) | 1.2 mg/L (≈ 3.8 µM) | 1.2 mg/L (≈ 3.8 µM) | 1.9 mg/L (≈ 6.02 µM) | 1.2 mg/L (≈ 3.8 µM) | 1.2 mg/L (≈ 3.8 µM) | 1.9 mg/L (≈ 6.02 µM) | 1.9 mg/L (≈ 6.02 µM) | 1.6 mg/L (≈ 5.07 µM) | 1.6 mg/L (≈ 5.07 µM) | 1.2 mg/L (≈ 3.8 µM) | 1.2 mg/L (≈ 3.8 µM) | 
4 | CCCCCc1ccc(-c2nc(C)c(/C(C)=N/NC(=N)N)s2)cc1 | 2 h | 0.9 mg/L (≈ 2.62 µM) |  |  |  | 0.8 mg/L (≈ 2.33 µM) | 0.7 mg/L (≈ 2.04 µM) | Non-toxic | 0.7 mg/L (≈ 2.04 µM) | 0.5 mg/L (≈ 1.46 µM) |  | 1.1 mg/L (≈ 3.2 µM) | 0.9 mg/L (≈ 2.62 µM) | 0.9 mg/L (≈ 2.62 µM) |  |  |  |  | 0.9 mg/L (≈ 2.62 µM) |  | 
5 | CCCCCCCc1ccc(-c2nc(C)c(/C(C)=N/NC(=N)N)s2)cc1 |  | 1.5 mg/L (≈ 4.04 µM) | 1.5 mg/L (≈ 4.04 µM) | 3 mg/L (≈ 8.07 µM) | 3 mg/L (≈ 8.07 µM) | 3 mg/L (≈ 8.07 µM) | 1.5 mg/L (≈ 4.04 µM) | Non-toxic | 1.5 mg/L (≈ 4.04 µM) | 1 mg/L (≈ 2.69 µM) | 1.5 mg/L (≈ 4.04 µM) | 3 mg/L (≈ 8.07 µM) | 4 mg/L (≈ 10.8 µM) | 3 mg/L (≈ 8.07 µM) | 1.2 mg/L (≈ 3.23 µM) | 0.7 mg/L (≈ 1.88 µM) | 0.7 mg/L (≈ 1.88 µM) | 2.5 mg/L (≈ 6.73 µM) | 1.5 mg/L (≈ 4.04 µM) | 2.5 mg/L (≈ 6.73 µM) | 
6 | CCCCCCCCCc1ccc(-c2nc(C)c(/C(C)=N/NC(=N)N)s2)cc1 |  | 2.2 mg/L (≈ 5.51 µM) |  |  | 3.7 mg/L (≈ 9.26 µM) |  | 2.9 mg/L (≈ 7.26 µM) | Non-toxic | 1.8 mg/L (≈ 4.5 µM) | 1.1 mg/L (≈ 2.75 µM) |  | 4.4 mg/L (≈ 11 µM) | 1.8 mg/L (≈ 4.5 µM) | 4.4 mg/L (≈ 11 µM) |  | 1.1 mg/L (≈ 2.75 µM) | 1.1 mg/L (≈ 2.75 µM) |  | 4.4 mg/L (≈ 11 µM) |  | 
